Measured values reported in the array DNA melting data of Ke et al. (doi:10.1101/2024.01.08.574731).

Tests used:
[1] = melting temperature; fluorescence melt of hairpins on a sequencing array, two-state fit, raised by 9.35 °C to match UV melts; settings: sodium 0.088 M
Method in brief: (§1)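 Melting temperature and folding enthalpy were derived from bootstrapped two-state fits. The fitted temperatures were raised by 9.35 °C to agree with UV melts, and four replicates were combined by inverse variance. The underlying data were Cy3 fluorescence images of library hairpins, with annealed Cy3 and quencher oligos, on a sequenced MiSeq flow cell in 50 mM Na-HEPES pH 8.0, 25 mM NaCl, taken in 2.5 °C steps up to 60 °C, normalised to pre-quench Cy3 and to control constructs.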

[2] = folding enthalpy; higher = less favourable; fluorescence melt of hairpins on a sequencing array, two-state fit; settings: sodium 0.088 M
Method in brief: as §1

Sequence	Tm [1]	folding enthalpy [2]
GTATCCGGAAACAGATAC (((((.(....).)))))	31.7 °C	-23.4 kcal/mol
GTATCCGGAAACGGACAC ((.((((....)))).))	39 °C	-19.8 kcal/mol
GTATCGCCGAAAGGCTAC (((..(((....))))))	32.9 °C	-6.58 kcal/mol
GTATCGGGAAACTGATGC (.(((.(....).))).)	33.1 °C	-29.6 kcal/mol
GTATCTCGAAAGAGCTAC (((.(((....))).)))	36 °C	-21.8 kcal/mol
GTATCTGGAAACAGACAC ((.((((....)))).))	30.7 °C	-26.2 kcal/mol
GTATCTGGAAACAGATAC (((((((....)))))))	56.1 °C	-39.5 kcal/mol
GTATCTGGAAACGGATAC (((((.(....).)))))	44.8 °C	-38 kcal/mol
GTATGAGGAAACCCATAC (((((.(....).)))))	35.3 °C	-30.3 kcal/mol
GTATGCCGAAAGGCGTAC (((.(((....))).)))	63.4 °C	-26.2 kcal/mol
GTATGCGAAAGCAGATAC ((((((....)))..)))	36.7 °C	-12.9 kcal/mol
GTATGCGAAAGCATTTAC ((((((....)))..)))	30.6 °C	-8.67 kcal/mol
GTATGCGCGAAAGCGTAC (((..(((....))))))	31.3 °C	-9.22 kcal/mol
GTATGGGGAAACCCATGC (.(((((....))))).)	49 °C	-20.9 kcal/mol
GTATGTACGAAAGTATAC (((..(((....))))))	31 °C	-11.4 kcal/mol
GTATGTCGAAAGACTAC (((.(((....))))))	41.3 °C	-19.2 kcal/mol
GTATGTGGAAACACATGC (.(((((....))))).)	47.9 °C	-24.3 kcal/mol
GTATGTGGAAACATATGC (.((.((....)).)).)	37.5 °C	-24.1 kcal/mol
GTATGTGGAAACATGTAC (((..((....))..)))	30.9 °C	-16.4 kcal/mol
GTATGTGGAAACGCATAC (((((.(....).)))))	46.9 °C	-29.7 kcal/mol
GTATTAGCGAAAGCTTAC (((..(((....))))))	25.5 °C	-12.8 kcal/mol
GTATTCGAAAGAATTTAC ((((((....)))..)))	27.5 °C	-12.2 kcal/mol
GTATTCGGAAACAAATAC (((((.(....).)))))	22.5 °C	-10.3 kcal/mol

Sequence	Tm [1]	folding enthalpy [2]
GTATTGACGAAAGTCTAC (((..(((....))))))	25.1 °C	-8.47 kcal/mol
GTATTGCGAAAGCATTAC (((.(((....))).)))	44.9 °C	-23.7 kcal/mol
GTATTGGGAAACTAATAC (((((.(....).)))))	34.8 °C	-22.2 kcal/mol
GTATTTCCGAAAGGATAC (((..(((....))))))	26 °C	-11.8 kcal/mol
GTATTTCGAAAGAAGTAC (((.(((....))).)))	40.4 °C	-34.3 kcal/mol
GTCAAACGAAAGTTGGAC (((.(((....))).)))	49.9 °C	-24.8 kcal/mol
GTCAACACGAAAGTGGAC (((..(((....))))))	38.6 °C	-19.3 kcal/mol
GTCAACCGAAAGGTCGAC (((.(((....))).)))	50.9 °C	-35.1 kcal/mol
GTCAACGAAAGTTATGAC ((((((....)))..)))	33.1 °C	-20.5 kcal/mol
GTCAACGAAAGTTCAGAC ((((((....)))..)))	28.3 °C	-11.4 kcal/mol
GTCAACGAAAGTTGAC ((((((....))))))	68.9 °C	-37.4 kcal/mol
GTCAACGAAAGTTTGGAC ((((((....)))..)))	27.8 °C	-13.8 kcal/mol
GTCAACGGAAACGTTGAC (((((((....)))))))	69 °C	-45.2 kcal/mol
GTCAATACGAAAGTAGAC (((..(((....))))))	27.3 °C	-12 kcal/mol
GTCAATGGAAACATTGAC (((((((....)))))))	58.9 °C	-39.8 kcal/mol
GTCACAACGAAAGTTGAC (((..(((....))))))	33.2 °C	-11.7 kcal/mol
GTCACACGAAAGTGAGAC (((.(((....))).)))	55.1 °C	-31.9 kcal/mol
GTCACAGGAAACTGTGAC (((((((....)))))))	66.8 °C	-42.3 kcal/mol
GTCACCCCGAAAGGGGAC (((..(((....))))))	41.4 °C	-10.1 kcal/mol
GTCACCCGAAAGGGGAC (((.(((....))))))	55 °C	-20.1 kcal/mol
GTCACCGAAAGGTAAGAC ((((((....)))..)))	39 °C	-19.6 kcal/mol
GTCACCGAAAGGTCGAC ((((((....))).)))	48.1 °C	-20.1 kcal/mol
GTCACCGAAAGGTCGGAC ((((((....)))..)))	34.3 °C	-16 kcal/mol

Sequence	Tm [1]	folding enthalpy [2]
GTCACCGGAAACGGTAAC ((.((((....)))).))	38.4 °C	-16.6 kcal/mol
GTCACCTCGAAAGAGGAC (((..(((....))))))	26.9 °C	-9.82 kcal/mol
GTCACGGCGAAAGCCGAC (((..(((....))))))	27.9 °C	-6.5 kcal/mol
GTCACTCGAAAGAGCGAC (((.(((....))).)))	51.5 °C	-43.5 kcal/mol
GTCACTCGAAAGAGGGAC (((.(((....))).)))	60.9 °C	-50.4 kcal/mol
GTCACTGGAAACAGTGGC (.(((((....))))).)	53.7 °C	-40.8 kcal/mol
GTCACTGGAAACGGTGAC (((((.(....).)))))	52.7 °C	-47.5 kcal/mol
GTCAGACCGAAAGGTGAC (((..(((....))))))	44.4 °C	-21.4 kcal/mol
GTCAGAGCGAAAGCTGAC (((..(((....))))))	49.3 °C	-26.4 kcal/mol
GTCAGATCGAAAGATGAC (((..(((....))))))	38.1 °C	-22.2 kcal/mol
GTCAGCGAAAGCTGGGAC ((((((....)))..)))	40.2 °C	-9.13 kcal/mol
GTCAGCGAAAGCTTAGAC ((((((....)))..)))	40 °C	-15.3 kcal/mol
GTCAGCGAAAGCTTCGAC ((((((....)))..)))	32.3 °C	-12 kcal/mol
GTCAGCGGAAACGCCGAC (((.(((....))).)))	49.2 °C	-26.9 kcal/mol
GTCAGCGGAAACGTTGGC (.((.((....)).)).)	42.2 °C	-26 kcal/mol
GTCAGGACGAAAGTCGAC (((..(((....))))))	41.3 °C	-18.7 kcal/mol
GTCAGGGAAACCTGAC ((((((....))))))	61.6 °C	-32.5 kcal/mol
GTCAGGGGAAACCCTGGC (.(((((....))))).)	53.6 °C	-27.7 kcal/mol
GTCAGGGGAAACTCTGGC (.(((.(....).))).)	36.4 °C	-24.5 kcal/mol
GTCAGTGGAAACACTGAC (((((((....)))))))	64.5 °C	-47.6 kcal/mol
GTCAGTGGAAACATTGAC ((((.((....)).))))	45.3 °C	-29.2 kcal/mol
GTCAGTGGAAACGCTGAC (((((.(....).)))))	54.2 °C	-40.5 kcal/mol
GTCATAACGAAAGTTGAC (((..(((....))))))	37.2 °C	-24.4 kcal/mol

Sequence	Tm [1]	folding enthalpy [2]
GTCATACGAAAGTACGAC (((.(((....))).)))	42.9 °C	-28.7 kcal/mol
GTCATATCGAAAGATGAC (((..(((....))))))	37.1 °C	-26.1 kcal/mol
GTCATCCGAAAGGAAGAC (((.(((....))).)))	49.3 °C	-29.9 kcal/mol
GTCATCGAAAGATTAGAC ((((((....)))..)))	32.2 °C	-14 kcal/mol
GTCATCGGAAACGACGAC (((.(((....))).)))	43.2 °C	-29.7 kcal/mol
GTCATCGGAAACGATGAC (((((((....)))))))	67.8 °C	-40 kcal/mol
GTCATGGGAAACCACGAC (((.(((....))).)))	39.9 °C	-31.9 kcal/mol
GTCATGGGAAACCATGGC (.(((((....))))).)	53.2 °C	-24.1 kcal/mol
GTCATGGGAAACCGTGAC ((((.((....)).))))	52.9 °C	-42.3 kcal/mol
GTCATGGGAAACTGTGAC ((((..(....)..))))	39.1 °C	-32.9 kcal/mol
GTCATTCCGAAAGGAGAC (((..(((....))))))	29.2 °C	-10.2 kcal/mol
GTCATTGAAAAATGAC ((((((....))))))	51.9 °C	-38.6 kcal/mol
GTCATTGGAAACGATGAC (((((.(....).)))))	46.7 °C	-41.1 kcal/mol
GTCCAACCGAAAGGTGAC (((..(((....))))))	37.2 °C	-16.3 kcal/mol
GTCCAACGAAAGTTAGAC (((.(((....))).)))	38.5 °C	-29.6 kcal/mol
GTCCACCGAAAGGTAGAC (((.(((....))).)))	47.4 °C	-26.4 kcal/mol
GTCCACCGAAAGGTGAC (((.(((....))))))	46.1 °C	-12.5 kcal/mol
GTCCACGAAAGTGCAGAC ((((((....)))..)))	36.2 °C	-16.5 kcal/mol
GTCCACGAAAGTGCGAC ((((((....))).)))	50.9 °C	-22.8 kcal/mol
GTCCACGAAAGTGCGGAC ((((((....)))..)))	45 °C	-17.4 kcal/mol
GTCCACGAAAGTGTGAC ((((((....))).)))	50.4 °C	-22.4 kcal/mol
GTCCACGGAAACGTAGAC (((.(((....))).)))	41 °C	-26.6 kcal/mol
